From PubChem
A selection: hits, their analogues and other compounds. The true share with any hit is near 2.6%.
core dimer inh – inhibitors of HCV core protein dimerization, primary screen, biochemical, TR-FRET, high-throughput | TR-FRET GST/Flag-core106 dimerization, 1536-well | inhibition, % at 5 µM | 300,000 tested, 0.33% active;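 active = inhibition above the mean of all tested compounds plus 3 SD, set per screening campaign, cut at about 45% in these data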
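Assay system: GST-tagged and Flag-tagged HCV core protein residues 1-106 / Times: compound-protein-antibody incubation 4 h at 22.5 °C / Signal: time-resolved FRET, ex 340 nm, em 617 and 671 nm / Evaluation: % inhibition based on acceptor/donor emission ratio / Benchmarks: wells lacking GST-core106 and wells with excess unlabelled core106 / Repeats: singlicate, one well per compound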
ABHD5-PLIN5 inh – ABHD5-PLIN5 interaction inhibitors, primary screen, cell lysate, split luciferase complementation, luminescence; Perilipin-5 (Homo sapiens) + 1-acylglycerol-3-phosphate O-acyltransferase ABHD5 (Homo …; Split G. princeps luciferase complementation, 4 h; inhibition, % at 4 µM; 360,000 tested, 0.78% active;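 active = inhibition above the mean inhibition across every tested compound plus 3 SD, cut at about 22% in these data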;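 note: 0% = DMSO only wells and the 100% control is not disclosed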
Target sequence (Q00G26 whole entry, looked up): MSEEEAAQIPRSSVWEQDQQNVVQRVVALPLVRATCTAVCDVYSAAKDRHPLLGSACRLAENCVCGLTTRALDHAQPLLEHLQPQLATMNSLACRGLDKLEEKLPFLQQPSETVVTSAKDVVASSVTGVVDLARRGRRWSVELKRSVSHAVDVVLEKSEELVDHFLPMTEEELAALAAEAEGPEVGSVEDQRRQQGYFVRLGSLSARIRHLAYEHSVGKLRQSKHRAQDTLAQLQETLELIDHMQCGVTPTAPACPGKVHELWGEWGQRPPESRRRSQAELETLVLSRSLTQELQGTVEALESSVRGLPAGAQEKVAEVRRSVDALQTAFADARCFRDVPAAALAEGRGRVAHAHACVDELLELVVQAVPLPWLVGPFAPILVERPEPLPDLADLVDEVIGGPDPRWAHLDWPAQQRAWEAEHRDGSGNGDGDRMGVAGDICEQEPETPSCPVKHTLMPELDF
Target sequence (Q8WTS1 whole entry, looked up): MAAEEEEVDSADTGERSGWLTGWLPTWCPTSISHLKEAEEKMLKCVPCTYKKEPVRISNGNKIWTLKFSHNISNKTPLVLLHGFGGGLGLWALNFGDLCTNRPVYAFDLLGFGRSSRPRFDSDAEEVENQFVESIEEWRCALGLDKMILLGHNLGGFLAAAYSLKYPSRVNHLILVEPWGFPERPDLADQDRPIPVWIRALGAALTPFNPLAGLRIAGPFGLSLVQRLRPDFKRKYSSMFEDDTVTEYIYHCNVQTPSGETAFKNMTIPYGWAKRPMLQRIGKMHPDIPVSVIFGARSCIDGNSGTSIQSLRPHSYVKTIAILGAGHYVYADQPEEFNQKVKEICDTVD
NadD inh – inhibitors of S. aureus NadD, primary screen, biochemical, colorimetric, uHTS. Nicotinate-nucleotide adenylyltransferase NadD (Staphylococcus aureus N315). inhibition, % at 20 µM. 360,000 tested, 0.78% active. purified NadD enzyme, colorimetric absorbance read-out; in the data active = inhibition above about 26%
rCAG RNA binder – binders of r(CAG) RNA repeats, primary screen, biochemical, fluorescence. r(CAG) RNA repeat, TO-PRO-1 dye displacement fluorescence. inhibition, % at 3 µM. 370,000 tested, 1.3% active;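 active = inhibition above the plate cutoff, the mean of all test compounds on that plate plus 3 SD, cut at about 35% in these data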;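 note: 0% = DMSO alone and 100% = 100 µM mitoxantrone as full dye displacement; higher means more dye released from RNA so lower well fluorescence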
rCAG binder conf – small molecules binding CAG repeat RNA – biochemical, fluorescence, confirmation; 4,300 tested, 70% active; inhibition, % at 3 µM; r(CAG) RNA repeat, TO-PRO-1 dye displacement fluorescence; AID 652065, 2013; shares compounds with rCAG RNA binder;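 active = inhibition above a per-plate cutoff, the mean inhibition of sample wells plus 3 SD, cut at about 35% in these data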;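 note: loss of TO-PRO-1 fluorescence as compound displaces dye from 1x1 AA loop RNA; 0% = DMSO only wells and 100% = 100 µM mitoxantrone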
DNA CAG counter – displacement of TO-PRO-1 from CAG DNA duplex, counter-screen for rCAG RNA repeat binder project, biochemical, fluorescence, TO-PRO-1 dye, d(CAG) DNA oligo; shares compounds with rCAG RNA binder; d(CAG) DNA oligo TO-PRO-1 dye displacement; inhibition, % at 3 µM; 4,300 tested, 94% active; AID 652068, 2013;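 active = inhibition above its plate's cutoff, the mean test-well inhibition plus 3 SD, cut at about 4.8% in these data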;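 note: 0% = DNA dye mix with DMSO and 100% = 100 µM mitoxantrone; hits displace the dye from DNA and so lower well fluorescence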
dCAG dye DR – inhibitors of DNA CAG/GTC TO-PRO-1 complex, dose response, counter-screen for rCAG RNA repeat binder project, biochemical, fluorescence, TO-PRO-1 dye; shares compounds with rCAG RNA binder; DNA CAG/GTC duplex TO-PRO-1 dye displacement fluorescence; IC50, µM; 250 tested, 20% active; in the data active = IC50 below about 10 µM
* hit, by the source's call.

Screening CCOc1cc(-c2c(C#N)c(=O)[nH]c3c2c(C)nn3-c2ccc(F)cc2)ccc1O returned core dimer inh 15.3, ABHD5-PLIN5 inh 5.3, NadD inh 2.1, rCAG RNA binder 48.4*, rCAG binder conf 26.9 and DNA CAG counter 6.6*.
Screening CN(C)c1ccc(/C=C/C(=O)c2cccc(Br)c2)cc1 returned core dimer inh -1.7, ABHD5-PLIN5 inh 8.0, NadD inh 0.7 and rCAG RNA binder -13.6.
`COc1ccc(NS(=O)(=O)c2ccc(Oc3cccc(C(=O)O)c3)cc2)cc1` gave core dimer inh 3.1, ABHD5-PLIN5 inh -4.2, NadD inh 6.9 and rCAG RNA binder 9.8.
`CCOc1cc(Br)cc(C(c2c(C(=O)O)[nH]c3ccccc23)c2c(C(=O)O)[nH]c3ccccc23)c1O` gave core dimer inh 37.6, ABHD5-PLIN5 inh -7.7, NadD inh 16.6, rCAG RNA binder 95.3*, rCAG binder conf 84.0* and DNA CAG counter 59.0*.
For CC1=C(C#N)C(=O)NC(=O)/C1=C\c1ccc(-c2ccc(C)cc2[N+](=O)[O-])o1 the results were ABHD5-PLIN5 inh -12.2, NadD inh 4.1, rCAG RNA binder 43.2*, rCAG binder conf 72.6*, DNA CAG counter 33.9* and dCAG dye DR 5.12*.
`Nc1nc2c(ncn2[C@@H]2O[C@H](CNS(=O)(=O)N3CCCC3)[C@@H](O)[C@H]2O)c(=O)[nH]1` gave ABHD5-PLIN5 inh -2.8, NadD inh 2.5 and rCAG RNA binder 3.5.
For COc1cccc(/C=C2\SC(=S)N(CCC(=O)Nc3ccc(O)cc3)C2=O)c1 the results were core dimer inh 7.6, ABHD5-PLIN5 inh 6.9, NadD inh 2.3 and rCAG RNA binder 14.1.
`O=c1oc2ccccc2c(Nc2cc3ccccc3cc2O)c1[N+](=O)[O-]` gave core dimer inh 27.1, ABHD5-PLIN5 inh -10.9, NadD inh 6.1, rCAG RNA binder 40.7*, rCAG binder conf 56.4* and DNA CAG counter 20.2*.
Screening O=S(=O)(Nc1cccc(-n2cnnn2)c1)c1cc(Br)ccc1Br returned core dimer inh 3.7, ABHD5-PLIN5 inh 9.0, NadD inh -7.2, rCAG RNA binder 36.1*, rCAG binder conf 20.7 and DNA CAG counter 4.9*.
Screening Cc1cc(C(=O)N2CCC2(C)C(=O)Nc2cccc3ccccc23)nn1C (configuration not stated) returned ABHD5-PLIN5 inh -3.0, NadD inh 3.4 and rCAG RNA binder 0.2.
`Cc1ccc2c(c1)c1c3n2CC(=C2C(=O)OC(C)(C)OC2=O)NC3CCC1` (configuration not stated) gave core dimer inh 46.3*, ABHD5-PLIN5 inh 7.2, NadD inh 29.9, rCAG RNA binder 46.7*, rCAG binder conf 34.2 and DNA CAG counter 18.4*.
For O=C(NC(=S)Nc1ccc(S(=O)(=O)Nc2nccs2)cc1)c1ccc(F)cc1 the results were core dimer inh -1.8, ABHD5-PLIN5 inh -3.9, NadD inh 5.5, rCAG RNA binder 52.9*, rCAG binder conf 37.9* and DNA CAG counter 13.8*.
`S=c1[nH]nc(COc2ccccc2)n1/N=C/c1ccc(Cl)cc1` gave ABHD5-PLIN5 inh -2.4, NadD inh 12.1, rCAG RNA binder 44.0*, rCAG binder conf 30.2 and DNA CAG counter 7.4*.
For Cc1cc(C)c(S(=O)(=O)/N=C2\C=C(NS(=O)(=O)c3ccccc3)C(=O)c3ccccc32)c(C)c1 the results were core dimer inh 2.3, ABHD5-PLIN5 inh 2.8, NadD inh 29.8*, rCAG RNA binder 44.6*, rCAG binder conf 85.1* and DNA CAG counter 56.8*.
For Cc1cc(O)c(-c2cc(C(=O)Nc3ccc(S(=O)(=O)N4CCOCC4)cc3)[nH]n2)cc1C the results were core dimer inh 8.0, ABHD5-PLIN5 inh -7.0, NadD inh 5.4, rCAG RNA binder 41.0*, rCAG binder conf 29.1 and DNA CAG counter 14.5*.
O=C(COC(=O)c1ccccc1NS(=O)(=O)c1cc([N+](=O)[O-])ccc1Cl)c1ccccc1 was read as core dimer inh -2.6.
O=C1C(=Cc2cn(-c3ccccc3)nc2-c2ccc(OCc3ccccc3)cc2)SC(=S)N1CCS(=O)(=O)O was read as ABHD5-PLIN5 inh -1.9, NadD inh 49.5*, rCAG RNA binder 58.8*, rCAG binder conf 71.6* and DNA CAG counter 49.3*.
CCN(CC)S(=O)(=O)c1cccc(NC(=O)COC(=O)/C=C/c2ccco2)c1 was read as core dimer inh 13.7, ABHD5-PLIN5 inh -5.2, NadD inh -4.4 and rCAG RNA binder 2.7.
COc1ccc(C2CCCCCN2C(=O)C2CCN(S(=O)(=O)c3cccc(C(C)=O)c3)CC2)cc1 (configuration not stated) was read as ABHD5-PLIN5 inh -7.6, NadD inh -4.8 and rCAG RNA binder 0.7.
COC(=O)[C@H](CC(C)C)N(Cc1cn(CC2CCCCC2)nn1)S(=O)(=O)c1ccc(F)cc1Br was read as rCAG RNA binder 3.8.
`Cc1c(OCc2nn[nH]n2)ccc2c3c(c(=O)oc12)CCC(C)C3` (configuration not stated) gave core dimer inh 3.0, ABHD5-PLIN5 inh 0.4, NadD inh 4.8, rCAG RNA binder 42.2*, rCAG binder conf 23.2 and DNA CAG counter 4.7*.
For CCOc1ccc(NS(=O)(=O)c2ccc3[nH]c(=O)[nH]c3c2)cc1 the results were core dimer inh -5.8, ABHD5-PLIN5 inh 2.1, NadD inh -1.3 and rCAG RNA binder -1.4.
For CC(CCc1ccccc1)NC(=O)COC(=O)c1cc(NS(=O)(=O)c2ccc(Cl)c([N+](=O)[O-])c2)ccc1O (configuration not stated) the results were core dimer inh 6.3, ABHD5-PLIN5 inh -0.5, NadD inh 11.4, rCAG RNA binder 46.4*, rCAG binder conf 43.4* and DNA CAG counter 12.3*.
CCCC[C@@H]1C=C(C(=O)O)[C@H](c2ccc(C#N)cc2)N1S(=O)(=O)c1ccc(C)cc1 was read as ABHD5-PLIN5 inh -4.2, NadD inh -0.4, rCAG RNA binder 52.6*, rCAG binder conf 32.6 and DNA CAG counter 7.9*.
